In ChEMBL document CHEMBL1154853, “New 1,3-oxazolo[4,5-c]quinoline derivatives: synthesis and evaluation of antibacterial and antituberculosis properties” (2010):
Converted amounts (≈) assume the structure as drawn.

Assays:
Type in all cases: functional
Staphylococcus aureus [1] = test: Antimicrobial activity against Staphylococcus aureus […] after 16 to 18 hrs by serial dilution method
In short: (§1)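 Tube broth dilution: serial drug dilutions in Mueller Hinton broth, pH adjusted to 5.0 with phosphate buffer. A standardized bacterial suspension was inoculated and incubated 16-18 h at 37 °C. MIC was read as the lowest drug concentration with no visible growth. Ciprofloxacin served as the reference.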

Escherichia coli [2] = test: Antimicrobial activity against Escherichia coli […] after 16 to 18 hrs by serial dilution method; in short: as §1
Pseudomonas aeruginosa [3] = test: Antimicrobial activity against Pseudomonas aeruginosa ATTC 27853 after 16 to 18 hrs by serial dilution method; in short: as §1
Klebsiella pneumoniae [4] = test: Antimicrobial activity against Klebsiella pneumoniae after 16 to 18 hrs by serial dilution method; in short: as §1
Staphylococcus aureus [5] = test: Antimicrobial activity against Staphylococcus aureus […] at MIC after 3 to 4 days by disc diffusion method
Escherichia coli [6] = test: Antimicrobial activity against Escherichia coli […] at MIC after 3 to 4 days by disc diffusion method
Pseudomonas aeruginosa [7] = test: Antimicrobial activity against Pseudomonas aeruginosa ATTC 27853 at MIC after 3 to 4 days by disc diffusion method
Klebsiella pneumoniae [8] = test: Antimicrobial activity against Klebsiella pneumoniae at MIC after 3 to 4 days by disc diffusion method
[9] = test system: Mycobacterium tuberculosis; test: Antitubercular activity against Mycobacterium tuberculosis H37Rv after 24 hrs by broth microdilution method
In short: (§2)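 M. tuberculosis H37Rv grown in Middlebrook 7H9 with 10% OADC, diluted to McFarland 1, 50 µl added to 150 µl fresh medium. Compounds from 2 mg/mL DMF stocks tested at 1, 10 and 100 µg/mL; DMF-only controls. 7 days at 37 °C, then 0.01% resazurin added with 24 h further incubation. MIC = lowest concentration preventing blue-to-pink change.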

[10] = test system: Mycobacterium tuberculosis; test: Antitubercular activity against Mycobacterium tuberculosis H37Rv at MIC after 24 hrs by broth microdilution method; in short: as §2

Structure (SMILES)	MIC (Staphylococcus aureus [1]) [µg/mL]	MIC (Escherichia coli [2]) [µg/mL]	MIC (Pseudomonas aeruginosa [3]) [µg/mL]	MIC (Klebsiella pneumoniae [4]) [µg/mL]	diameter of the inhibition zone (DIZ) (Staphylococcus aureus [5]) [mm]	diameter of the inhibition zone (DIZ) (Escherichia coli [6]) [mm]	diameter of the inhibition zone (DIZ) (Pseudomonas aeruginosa [7]) [mm]	diameter of the inhibition zone (DIZ) (Klebsiella pneumoniae [8]) [mm]	MIC [9] [µg/mL]	inhibition (INH) [10] [%]
COc1ccccc1NC(=O)Nc1c(-c2ccc(F)cc2)nc2ccccc2c1O	6.25 (≈ 15.5 µM)	6.25 (≈ 15.5 µM)	6.25 (≈ 15.5 µM)	6.25 (≈ 15.5 µM)	17	21	16	19	1 (≈ 2.48 µM)	99
Fc1cccc(-c2nc3ccccc3c3oc(NCCc4ccccc4)nc23)c1	50 (≈ 130 µM)	50 (≈ 130 µM)	50 (≈ 130 µM)	50 (≈ 130 µM)	<10	<10	<10	<10	> 100	0
Fc1cccc(-c2nc3ccccc3c3oc(NCc4ccccc4)nc23)c1	6.25 (≈ 16.9 µM)	6.25 (≈ 16.9 µM)	6.25 (≈ 16.9 µM)	6.25 (≈ 16.9 µM)	22	23	19	18	1 (≈ 2.71 µM)	99
CCCCCNc1nc2c(-c3ccc(F)cc3)nc3ccccc3c2o1	50 (≈ 143 µM)	50 (≈ 143 µM)	50 (≈ 143 µM)	50 (≈ 143 µM)	<10	<10	<10	<10	> 100	0
COc1ccccc1Nc1nc2c(-c3cccc(F)c3)nc3ccccc3c2o1	6.25 (≈ 16.2 µM)	6.25 (≈ 16.2 µM)	6.25 (≈ 16.2 µM)	6.25 (≈ 16.2 µM)	21	24	21	21	1 (≈ 2.59 µM)	99
N#Cc1cccc(NC(=O)Nc2c(-c3cccc(F)c3)nc3ccccc3c2O)c1	6.25 (≈ 15.7 µM)	6.25 (≈ 15.7 µM)	6.25 (≈ 15.7 µM)	6.25 (≈ 15.7 µM)	19	23	19	18	> 100	0
O=C(Nc1ccc(F)cc1)Nc1c(-c2cccc(F)c2)nc2ccccc2c1O	6.25 (≈ 16 µM)	6.25 (≈ 16 µM)	6.25 (≈ 16 µM)	6.25 (≈ 16 µM)	20	21	19	16	10 (≈ 25.6 µM)	95
COc1ccccc1Nc1nc2c(-c3ccc(F)cc3)nc3ccccc3c2o1	6.25 (≈ 16.2 µM)	6.25 (≈ 16.2 µM)	6.25 (≈ 16.2 µM)	6.25 (≈ 16.2 µM)	22	27	19	23	1 (≈ 2.59 µM)	99
Fc1ccc(Nc2nc3c(-c4ccc(F)cc4)nc4ccccc4c3o2)cc1	6.25 (≈ 16.7 µM)	6.25 (≈ 16.7 µM)	6.25 (≈ 16.7 µM)	6.25 (≈ 16.7 µM)	20	28	22	20	1 (≈ 2.68 µM)	99
O=C(Nc1cccc(Cl)c1)Nc1c(-c2ccc(F)cc2)nc2ccccc2c1O	6.25 (≈ 15.3 µM)	6.25 (≈ 15.3 µM)	6.25 (≈ 15.3 µM)	6.25 (≈ 15.3 µM)	18	22	20	20	10 (≈ 24.5 µM)	95
Fc1ccc(Nc2nc3c(-c4cccc(F)c4)nc4ccccc4c3o2)cc1	6.25 (≈ 16.7 µM)	6.25 (≈ 16.7 µM)	6.25 (≈ 16.7 µM)	6.25 (≈ 16.7 µM)	22	25	25	19	1 (≈ 2.68 µM)	99
